Measurements taken from ChEMBL document CHEMBL4270591, “Exploitation of new chalcones and 4H-chromenes as agents for cancer treatment” (Eur J Med Chem, 2018).
Calls of active or inactive are those of the source. The rule behind the calls is not given here.

Assays:
MCF7 [1] = assay: Anticancer activity against human MCF7 cells assessed as cell viability at 10 uM after 72 hrs by sulforhodamine B assay relative to control; type: functional; conditions: MCF7, 72 h, read-out: Activity
MCF7 [2] = assay: Anticancer activity against human MCF7 cells assessed as cell viability at 30 uM after 72 hrs by sulforhodamine B assay relative to control; type: functional; conditions: MCF7, 72 h, read-out: Activity
Hs-578T [3] = assay: Anticancer activity against human Hs 578T cells assessed as cell viability at 10 uM after 72 hrs by sulforhodamine B assay relative to control; type: functional; conditions: read-out: Activity
Hs-578T [4] = assay: Anticancer activity against human Hs 578T cells assessed as cell viability at 30 uM after 72 hrs by sulforhodamine B assay relative to control; type: functional; conditions: read-out: Activity
[5] = Cytotoxicity against human MCF10A cells assessed as cell viability at 10 uM after 72 hrs by sulforhodamine B assay relative to control; type: cell-based, MCF-10A; conditions: read-out: Activity
[6] = Cytotoxicity against human MCF10A cells assessed as cell viability at 30 uM after 72 hrs by sulforhodamine B assay relative to control; type: cell-based, MCF-10A; conditions: read-out: Activity
MCF7 [7] = assay: Anticancer activity against human MCF7 cells after 72 hrs by sulforhodamine B assay; type: functional, cell-based; conditions: MCF7, 72 h
How it was run: (§1)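 Cells seeded at 3000 cells/100 µL per well, left to adhere overnight (18-20 h), then exposed to a range of compound concentrations for 72 h. Vehicle control was 0.5% DMSO. Cytotoxicity was read by sulforhodamine B at 490 nm, with 690 nm as background. IC50 came from sigmoidal variable-slope nonlinear regression on log-transformed data, from at least three independent experiments, each in triplicate.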

Hs-578T [8] = assay: Anticancer activity against human Hs 578T cells after 72 hrs by sulforhodamine B assay; type: functional, cell-based; how it was run: as §1
MCF-10A [9] = assay: Cytotoxicity against human MCF10A cells after 72 hrs by sulforhodamine B assay; type: cell-based; how it was run: as §1
MCF7 [10] = assay: Antimigratory activity against human MCF7 cells assessed as reduction in cell migration at half IC50 to IC50 after 12 to 48 hrs by microscopy based wound healing assay; type: functional
How it was run: (§2)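 Wound healing: MCF-7 cells plated at 9.0 × 10^5 per 2 mL and grown overnight to confluence. Two scratches made with a pipette tip, then wash with PBS. Treatment at IC50 or ½ IC50, or 0.5% DMSO. Four positions per wound were imaged at 0, 12, 24 and 48 h at 100x. Migration distances were measured and normalised to control. Three independent experiments.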

MCF7 [11] = assay: Antiproliferative activity against human MCF7 cells at half IC50 to IC50 after 24 to 48 hrs by Brdu incorporation assay; type: functional, cell-based
How it was run: (§3)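 Labelling with 20 µM BrdU (final) for 6 h. FixDenat 30 min, then anti-BrdU-POD 90 min at room temperature. Substrate colour for 5-10 min, stopped with H2SO4, absorbance at 450 nm (reference 690 nm). Cell-free blanks included. At least three independent experiments in triplicate.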

MCF7 [12] = assay: Induction of apoptosis in human MCF7 cells at IC50 after 48 hrs by Annexin-V-FITC/propidium iodide staining based flow cytometry; type: functional, cell-based
How it was run: (§4)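 Floating and adherent cells were pooled and resuspended in binding buffer. Staining with FITC-annexin V and PI for 15 min at room temperature in the dark, followed by flow cytometry quadrant analysis normalised to untreated cells. Two independent experiments, triplicates within each.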

MCF7 [13] = assay: Induction of apoptosis in human MCF7 cells assessed as increase in cleaved PARP level at IC50 after 24 hrs by Western blot analysis; type: functional, cell-based
How it was run: (§5)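 MCF-7 cells at 70-80% confluence were treated at IC50 or with 0.5% DMSO for 24 h. Lysis in Tris/NaCl/EDTA buffer with NP-40, Triton X-100, phosphatase and protease inhibitors. 20 µg protein run on 12% SDS-PAGE and transferred to nitrocellulose. Probed overnight at 4 °C with anti-PARP (1:500) or anti-BIM (1:1000), then HRP secondaries and chemiluminescence. At least two independent experiments.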

MCF7 [14] = assay: Induction of apoptosis in human MCF7 cells assessed as increase in Bim level at IC50 after 24 hrs by Western blot analysis; type: functional, cell-based; how it was run: as §5
MCF7 [15] = assay: Cell cycle arrest in human MCF7 cells at IC50 after 48 hrs by propidium iodide staining based flow cytometry; type: functional
How it was run: (§6)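 MCF-7 cells seeded at 2.5×10^5 per well and grown overnight. […] Cells fixed in 70% ethanol for at least 30 min at 4 °C, then stained with PI (50 µg/mL) plus RNase A and Triton X-100 for 1 h in the dark at […]. Flow cytometry with 488 nm excitation gave the phase distribution. Two independent biological replicates.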

MCF7 [16] = assay: Induction of microtubule disruption in human MCF7 cells at IC50 after 12 hrs by DAPI staining based microscopic analysis; type: cell-based
How it was run: (§7)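 MCF-7 cells seeded at 2.0×10^5 per well and incubated overnight. Treatment at IC50 for 12 h, with 0.5% DMSO vehicle and paclitaxel (2 µM) as reference. Fixation in methanol for 20 min at -20 °C and blocking in 5% BSA. β-tubulin antibody (1:200) for 2 h, fluorescent secondary for 1 h, and DAPI nuclear counterstain. Confocal imaging with a 60x oil objective, 405/488 nm excitation.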

MCF7 [17] = assay: Antiproliferative activity against human MCF7 cells after 72 hrs in presence of doxorubicin by sulforhodamine B assay; type: functional, cell-based; conditions: MCF7, 72 h
MCF-10A [18] = assay: Cytotoxicity against human MCF10A cells after 72 hrs in presence of doxorubicin by sulforhodamine B assay; type: cell-based
[19] = Selectivity index, ratio of IC50 for human MCF10A cells in presence of doxorubicin to IC50 for human MCF7 cells in presence of doxorubicin; type: toxicity; conditions: MCF10A cells and MCF7 cells, read-out: Ratio IC50
MCF7 [20] = assay: Induction of apoptosis in human MCF7 cells assessed as decrease in Bcl-xL level at IC50 after 48 hrs by Western blot analysis
MCF7 [21] = assay: Antiproliferative activity against human MCF7 cells at IC50 after 48 hrs by Brdu incorporation assay relative to control; type: functional; how it was run: as §3
MCF7 [22] = assay: Induction of apoptosis in human MCF7 cells assessed as increase in early apoptotic cells at IC50 after 48 hrs by Annexin-V-FITC/propidium iodide staining based flow cytometry; type: functional, cell-based; how it was run: as §4
MCF7 [23] = assay: Induction of apoptosis in human MCF7 cells assessed as increase in late apoptotic cells at IC50 after 48 hrs by Annexin-V-FITC/propidium iodide staining based flow cytometry; type: functional, cell-based; how it was run: as §4
MCF7 [24] = assay: Cell cycle arrest in human MCF7 cells assessed as DNA fragmentation at IC50 after 48 hrs by propidium iodide staining based flow cytometry; type: functional; how it was run: as §6
MCF7 [25] = assay: Cell cycle arrest in human MCF7 cells assessed as accumulation at sub-G0/G1 phase at IC50 after 48 hrs by propidium iodide staining based flow cytometry; type: functional; how it was run: as §6
MCF7 [26] = assay: Antimigratory activity against human MCF7 cells assessed as reduction in cell migration at half IC50 to IC50 after 48 hrs by microscopy based wound healing assay relative to control; type: functional; set-up: scale not given: the % may be the effect or the level left; how it was run: as §2
MCF7 [27] = assay: Cell cycle arrest in human MCF7 cells assessed as accumulation at G2/M phase at IC50 after 48 hrs by propidium iodide staining based flow cytometry; type: functional; how it was run: as §6
MCF7 [28] = assay: Cell cycle arrest in human MCF7 cells assessed as reduction in G0/G1 population at IC50 after 48 hrs by propidium iodide staining based flow cytometry; type: functional; how it was run: as §6
MCF7 [29] = assay: Induction of microtubule disruption in human MCF7 cells assessed as cell detachment at IC50 after 12 hrs by DAPI staining based microscopic analysis; how it was run: as §7
MCF7 [30] = assay: Induction of microtubule disruption in human MCF7 cells assessed as cell shrinkage at IC50 after 12 hrs by DAPI staining based microscopic analysis; how it was run: as §7
MCF7 [31] = assay: Induction of microtubule disruption in human MCF7 cells assessed as cell rounding at IC50 after 12 hrs by DAPI staining based microscopic analysis; how it was run: as §7
MCF7 [32] = assay: Induction of microtubule disruption in human MCF7 cells assessed as nuclei contraction at IC50 after 12 hrs by DAPI staining based microscopic analysis; type: cell-based
MCF7 [33] = assay: Induction of microtubule disruption in human MCF7 cells assessed as nuclei condensation at IC50 after 12 hrs by DAPI staining based microscopic analysis; type: cell-based
MCF7 [34] = assay: Inhibition of beta-tubulin polymerization in human MCF7 cells assessed as increase in beta-tubulin levels at IC50 after 24 hrs by Western blot analysis; type: cell-based

Row | Structure (SMILES) | viability at 10 µM (MCF7 [1]) [%] | viability at 30 µM (MCF7 [2]) [%] | viability at 10 µM (Hs-578T [3]) [%] | viability at 30 µM (Hs-578T [4]) [%] | viability at 72 h, 10 µM [5] [%] | viability at 72 h, 30 µM [6] [%] | IC50 (MCF7 [7]) [µM] | IC50 (Hs-578T [8]) [µM] | IC50 (MCF-10A [9]) [µM] | Activity (MCF7 [10]) | Activity (MCF7 [13]) | Activity (MCF7 [14]) | Activity (MCF7 [16]) | IC50 (MCF7 [17]) [µM] | IC50 (MCF-10A [18]) [µM] | selectivity ratio [19] | Activity (MCF7 [20]) | Activity (MCF7 [21]) [%] | Activity (MCF7 [22]) | Activity (MCF7 [23]) | also measured
1 | O=C(/C=C/c1cc(Br)ccc1O)c1ccc(Br)cc1 | 28.7 | 28.3 | 63.5 | 124 | 32.8 | 47.6 | 3.82 | 5.88 | 29.3 | inactive | Active | Active | inactive | 0.28 | 15.1 | 53 | Active | – | – | – | Activity (MCF7 [11]): inactive; Activity (MCF7 [12]): inactive; Activity (MCF7 [15]): inactive
2 | COc1cccc(C(=O)/C=C/c2cc(Br)ccc2O)c1 | 26.9 | 28.3 | 38.5 | 55.8 | 33.8 | 66.3 | 5.07 | 7.27 | 40.6 | inactive | Active | Active | inactive | 0.42 | > 60 | > 142 | Active | >50 | Active | Active | Activity (MCF7 [24]): Active; Activity (MCF7 [25]): Active
3 | COc1cccc(C(=O)CC2C(C#N)=C(N)Oc3c(OC)cc(Br)cc32)c1 (centres undefined) | 55.9 | 33.9 | 46.1 | 83.3 | 32.3 | 46.3 | 3.65 | 4.52 | 18.9 | – | Active | Active | – | 0.11 | 1.58 | 13.4 | Active | 20 | Active | Active | Activity (MCF7 [26]): 50%; Activity (MCF7 [27]): Active; Activity (MCF7 [28]): Active; Activity (MCF7 [29]): Active; Activity (MCF7 [30]): Active; Activity (MCF7 [31]): Active; Activity (MCF7 [32]): Active; Activity (MCF7 [33]): Active; inhibition (MCF7 [34]): Active
